Experiments:
Plasmodium falciparum = experiment: Antiplasmodial activity against Plasmodium falciparum FcB1 as [3H]hypoxanthine uptake after 24 hrs; assay type: functional, organism-based
How it was run: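 Chloroquine-resistant FcB1/Colombia P. falciparum, asynchronous cultures at 1% parasitemia, 1.5% final hematocrit. Compounds taken from 10 µg/mL DMSO solution, diluted in culture medium; 24 h at 37 °C in candle jar, then 0.5 µCi [3H]hypoxanthine per well, further 24 h. Freeze-thaw, harvest onto glass fibre filters, scintillation count; inhibition vs same-plate untreated control; IC50 by Desjardins method.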

KB = experiment: Cytotoxicity against human KB cells after 72 hrs by neutral red staining; assay type: functional, cell-based
How it was run: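 Human nasopharynx carcinoma KB cells (3 × 10^3 cells/mL) in D-MEM with 10% FCS, 2 mM L-glutamine, penicillin G, streptomycin, gentamicin. Compound stocks in DMSO/H2O (1:9). Exposure 72 h at 37 °C, air/CO2 95:5; growth read colorimetrically by neutral red uptake of living cells, relative to untreated cells.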

Compound | IC50 (Plasmodium falciparum) [µM] | IC50 (KB) [µM]
COc1cc2c(cc1O)CC[N+]1([O-])Cc3cc(OC)c(OC)cc3C[C@@H]21 (stereo partly drawn) | 4.2 | > 28
COc1c(O)cc2c3c(cc4ccccc4c13)NC2=O [ARISTOLACTAM AII] | > 37 | > 37
COc1cc2c(cc1O)CC[n+]1cc3cc(OC)c(OC)cc3cc1-2 [DEHYDRODISCRETINE] | 0.9 | > 29
COc1ccc2c(c1OC)C[C@H]1NCCc3c(OC)c4c(c-2c31)OCO4 [DESMOROSTRATINE] | 3.6 | 2.4
COc1cc2c(cc1O)CCN1Cc3cc(OC)c(OC)cc3C[C@@H]21 [DISCRETINE] | 1.6 | > 29
CC(=O)O[C@@]12CO[C@@H]1C[C@H](O)[C@@]1(C)C(=O)[C@H](O)C3=C(C)[C@@H](OC(=O)[C@H](O)[C@@H](NC(=O)OC(C)(C)C)c4ccccc4)C[C@@](O)([C@@H](OC(=O)c4ccccc4)[C@H]21)C3(C)C [DOCETAXEL] |  | 0.0002
COc1cc2c(cc1OC)-c1c(OC)c(O)cc3c1[C@H](C2)N(C)CC3 [PREDICENTRINE] | 27.8 | > 29
